Hits are enriched below; roughly 1.7% of the tested compounds scored in any of these assays.
CSC inhib = cancer stem cell inhibition; cancer stem cell-like cells viability, luminescence; inhibition, % at 7.5 µM; actives 1.1% (n = 300,000); AID 2717; in the data active = inhibition above about 75%; inconclusive = no clear call, values can overlap the other calls; tested in HMLE shEcad cells
PfHsp90 yeast 2 = reduces growth (ATP signal) of yeast expressing P. falciparum Hsp90. S. cerevisiae expressing PfHsp90, BacTiter-Glo ATP, 48 h; yeast lacking PDR1 and PDR3 efflux regulators. inhibition, % at 9.4 µM. actives 0.32% (n = 310,000);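 active = every replicate shows inhibition above about 80%, whatever the replicate mean, limit read from the data; inconclusive = mean inhibition reaches the set limit but some replicate falls short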;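 also: 0% = DMSO neutral controls and 100% = 20 µM radicicol positive controls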
FN deposit inh = fibronectin deposition inhibition | AH1F fibroblasts, Alexa488-fibronectin deposition fluorescence, overnight | inhibition, % at 12.6 µM | actives 0.086% (n = 350,000);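 active = mean inhibition across replicates of 30% or more, regardless of how many single replicates reach that level; inconclusive = mean under 30% yet at least half of replicates reach 30%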;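 also: positive control wells lacked labelled fibronectin entirely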
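Measured by – fluorescence 485/525 nm · System – AH1F fibroblast monolayer, labelled fibronectin deposition · Amount – 10000 cells per well · Buffer or medium – serum-reduced DMEM (2% serum) · Doses – single dose, pinned · Also added – fluorescent fibronectin at 24 nM final · Schedule – 1 h cell attachment, overnight exposure to compound and label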
PglD DTNB = inhibitors of Campylobacter jejuni PglD acetyltransferase | purified PglD enzyme, DTNB colorimetric CoA detection | inhibition, % at 12.5 µM | actives 0.098% (n = 360,000); in the data active = inhibition above about 16%, passing the limit was not always enough; inconclusive = no clear call, values can overlap the other calls
SKKanGAS inh = SKKanGAS growth inhibition; S. pyogenes SKKanGAS, kanamycin growth, BacTiter-Glo, 6 h; inhibition, % at 7.5 µM; actives 1.3% (n = 300,000); AID 1662;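 active = mean replicate score, as percent of positive control median, at least 50; inconclusive = mean below 50 but one replicate at or above 50; inactive = mean and every replicate below 50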;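 also: strain carries kanamycin resistance gene driven by streptokinase promoter and grows in 40 µg/ml kanamycin; loss of luminescence reflects streptokinase promoter inhibition or plain growth inhibition; 0% = median of DMSO wells and 100% = positive control at its reference dose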
Rtt109 HAT inh = blocks Candida albicans Rtt109/Vps75 acetyltransferase activity; Q5AAJ8; purified Rtt109/Vps75, ThioGlo CoA-SH fluorescence, 4 h; inhibition, % at 34.9 µM; actives 0.16% (n = 330,000); AID 540336;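 active = inhibition of at least 50% in every replicate; inconclusive = best replicate reaches 50% inhibition but some replicates fall short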
Target sequence (Q5AAJ8 whole entry, looked up): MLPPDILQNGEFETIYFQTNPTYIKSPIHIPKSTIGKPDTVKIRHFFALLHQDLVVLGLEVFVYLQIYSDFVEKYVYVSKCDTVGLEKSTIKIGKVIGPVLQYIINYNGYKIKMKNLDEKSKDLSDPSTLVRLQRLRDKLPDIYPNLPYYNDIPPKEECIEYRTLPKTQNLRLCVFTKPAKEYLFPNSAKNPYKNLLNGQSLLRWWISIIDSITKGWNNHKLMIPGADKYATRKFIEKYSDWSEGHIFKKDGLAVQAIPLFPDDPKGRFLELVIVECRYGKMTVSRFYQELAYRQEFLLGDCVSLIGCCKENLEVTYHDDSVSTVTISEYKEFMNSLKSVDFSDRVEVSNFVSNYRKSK
Starred values were filed as active, the others as inactive.

Screening CCCNC(=O)C[C@H]1C[C@H]2c3cc(NC(=O)NC4CCCC4)ccc3O[C@H]2[C@H](CO)O1 returned FN deposit inh -2 and PglD DTNB 0.
For COCC(=O)N(C)C[C@H]1Oc2cc(C#CCC(C)C)ccc2S(=O)(=O)N([C@H](C)CO)C[C@H]1C the results were FN deposit inh -8 and PglD DTNB 2.
`CCCNC(=O)C[C@H]1C[C@H]2c3cc(NC(=O)Nc4ccccc4F)ccc3O[C@H]2[C@@H](CO)O1` gave FN deposit inh -8 and PglD DTNB 0.
Screening CN1C2CCC1/C(=C\c1ccccc1)C(=O)/C2=C\c1ccccc1 returned CSC inhib 92*, PfHsp90 yeast 2 -9, PglD DTNB 1, SKKanGAS inh 12 and Rtt109 HAT inh -8.
Screening O=C(Cc1csc(NC(=O)Nc2cccc(Cl)c2)n1)NCc1cccnc1 returned FN deposit inh 3, PglD DTNB -5, SKKanGAS inh 89* and Rtt109 HAT inh 4.
Screening Cc1cc([N+](=O)[O-])nn1CC(=O)N/N=C/c1ccc(O)cc1O returned CSC inhib 80*, PfHsp90 yeast 2 -5, FN deposit inh -1, PglD DTNB 0, SKKanGAS inh 5 and Rtt109 HAT inh 1.
Screening CC(=O)Nc1ccc(/C=C/c2noc(-c3ccccc3O)n2)cc1 returned CSC inhib 1, PfHsp90 yeast 2 -7, PglD DTNB 3, SKKanGAS inh 1 and Rtt109 HAT inh 15.
Brc1ccccc1/C=N/Nc1ccc2ccccc2n1 was read as CSC inhib -8, PfHsp90 yeast 2 6, FN deposit inh 0, SKKanGAS inh -10 and Rtt109 HAT inh -5.
`CCNC(=S)NNC(=O)c1ccccn1` gave CSC inhib -17, PfHsp90 yeast 2 -6, PglD DTNB 2, SKKanGAS inh 1 and Rtt109 HAT inh 8.
COc1cc2cc(Oc3ccc4ccc(=O)oc4c3)c(=O)oc2cc1O was read as CSC inhib -3, PfHsp90 yeast 2 -13, PglD DTNB 3, SKKanGAS inh 59* and Rtt109 HAT inh -12.
`Cc1ccc(S(=O)(=O)Nc2ccc3c(c2)C(=O)N([C@@H](C)CO)C[C@H](C)[C@H](CN(C)C(=O)Nc2ccccc2)OCCCC[C@H](C)O3)cc1` gave PglD DTNB 14.
Screening CCOc1ccc2nc(NC3=NC(c4ccc(OC)cc4)CC(=O)N3)nc(C)c2c1 (centres undefined) returned CSC inhib 76*, PfHsp90 yeast 2 5, SKKanGAS inh 5 and Rtt109 HAT inh 1.
For CCOC(=O)c1ccc(NC(=S)Nc2cccc(N)n2)cc1 the results were CSC inhib 25, PfHsp90 yeast 2 -11, FN deposit inh -7, PglD DTNB 5, SKKanGAS inh 58* and Rtt109 HAT inh 4.
Screening Cc1nc(N/N=C/c2ccccn2)sc1C returned CSC inhib 70 and FN deposit inh 2.
O=C(O)CSc1nc2sc3c(c2c(=O)n1Cc1ccccc1)CCCCC3 was read as CSC inhib 19, PfHsp90 yeast 2 -13, FN deposit inh -6, PglD DTNB -3, SKKanGAS inh 34 and Rtt109 HAT inh 0.
`COc1cnc(-c2ccccn2)nc1Oc1ccc(Cl)c2ccccc12` gave CSC inhib 55, FN deposit inh 9, PglD DTNB -3, SKKanGAS inh 93* and Rtt109 HAT inh -15.
For CCCc1cn(CC[C@H]2CC[C@H](NC(=O)C3CCC3)[C@H](CO)O2)nn1 the results were PglD DTNB 2.
For CNC(=O)C[C@H]1CC[C@@H]2[C@H](COc3ccc(NC(=O)c4ccccc4F)cc3C(=O)N2C)O1 the results were FN deposit inh -4 and PglD DTNB 6.
CCC(C)n1ncn(-c2ccc(N3CCN(c4ccc(O)cc4)CC3)cc2)c1=O (centres undefined) was read as CSC inhib 104*, PfHsp90 yeast 2 -8, FN deposit inh 0, SKKanGAS inh 1 and Rtt109 HAT inh -2.
For COc1cc(OC)cc(-c2sc3ccc(OC)cc3c2-c2ccc(O)cc2)c1 the results were CSC inhib 136*, PfHsp90 yeast 2 36, FN deposit inh -8, PglD DTNB 1 and Rtt109 HAT inh 7.
For O=C(Cc1ccccc1)NCCS(=O)(=O)N1CCN(c2ccccc2)CC1 the results were PfHsp90 yeast 2 -13, FN deposit inh -8, PglD DTNB -2, SKKanGAS inh 54* and Rtt109 HAT inh 1.
Screening O=c1[nH]c(CSc2ncnc3sccc23)nc2ccccc12 returned CSC inhib 5, PfHsp90 yeast 2 4, FN deposit inh -3, PglD DTNB -2, SKKanGAS inh 67* and Rtt109 HAT inh -14.
`O=c1[nH]c2ccc(Cl)cc2c(O)c1-c1ccccc1` gave CSC inhib 9, PfHsp90 yeast 2 -46, PglD DTNB -2, SKKanGAS inh -10 and Rtt109 HAT inh -8.
Screening Oc1c(C(c2ccccn2)N2CCC(Cc3ccccc3)CC2)cc(Cl)c2cccnc12 (centres undefined) returned FN deposit inh 2 and SKKanGAS inh 75*.
Screening C[C@H]1CN([C@@H](C)CO)C(=O)c2cccc(NS(=O)(=O)c3ccc(F)cc3)c2O[C@@H]1CN(C)S(=O)(=O)c1cccs1 returned FN deposit inh -2 and PglD DTNB -2.
O=C(CCc1nnc(C2(c3ccc(Cl)cc3)CCC2)o1)NCCCn1cccn1 was read as CSC inhib 5, PfHsp90 yeast 2 3, FN deposit inh -2, SKKanGAS inh 0 and Rtt109 HAT inh 50*.
Screening CCn1cc(C(=O)O)c(=O)c2cc(F)c(N3CCN(S(=O)(=O)c4ccc(Br)cc4)CC3)cc21 returned CSC inhib 0 and SKKanGAS inh 34.
CCCOc1ccc(CSCCNC(=S)Nc2ccccc2)cc1 was read as CSC inhib 77*, PfHsp90 yeast 2 3, SKKanGAS inh 2 and Rtt109 HAT inh 7.
For CC1(C)CC(=O)C2=C(C1)N=C1c3ccccc3C(=O)C1C2c1ccc(Cl)cc1 (centres undefined) the results were CSC inhib 27, PfHsp90 yeast 2 0, PglD DTNB -4, SKKanGAS inh 50* and Rtt109 HAT inh 0.
For O=C(/C=C\c1ccccc1)NCC(=O)N/N=C/c1ccc(O)cc1O the results were CSC inhib 104*, PfHsp90 yeast 2 -5, PglD DTNB 4, SKKanGAS inh -2 and Rtt109 HAT inh -10.

Screening data deposited in PubChem by Broad Institute.
